The source of these data is ChEMBL document CHEMBL4043227, “Novel xanthone-polyamine conjugates as catalytic inhibitors of human topoisomerase IIα” (Bioorg Med Chem Lett, 2017).

Activity calls are given as the source filed them. The calls are words filed in the database; no cut-off is given here. A value given as a limit tells only on which side of the number the result lay.

For data set [1], the target named is T1, DNA topoisomerase 2-alpha (Homo sapiens, UniProt P11388). The experiment in a line: Inhibition of 3 nM recombinant human topoisomerase-2alpha catalytic activity expressed in Saccharomyces cerevisiae JEL1 harboring topoisomerase1 deletion mutant assessed as reduction in supercoiled pBR322 DNA relaxation after 4 mins by ethidium bromide staining based agarose gel electrophoresis. The method, boiled down:
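Topo IIα at 3 nM relaxes negatively supercoiled DNA, with no-enzyme and enzyme-only controls. Supercoiled (form I) and nicked (form II) bands are resolved on gel, and IC50 is estimated from the gels. Gels represent 2-4 independent experiments.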
Target sequence in this assay (P11388 whole entry, looked up, stated change not applied): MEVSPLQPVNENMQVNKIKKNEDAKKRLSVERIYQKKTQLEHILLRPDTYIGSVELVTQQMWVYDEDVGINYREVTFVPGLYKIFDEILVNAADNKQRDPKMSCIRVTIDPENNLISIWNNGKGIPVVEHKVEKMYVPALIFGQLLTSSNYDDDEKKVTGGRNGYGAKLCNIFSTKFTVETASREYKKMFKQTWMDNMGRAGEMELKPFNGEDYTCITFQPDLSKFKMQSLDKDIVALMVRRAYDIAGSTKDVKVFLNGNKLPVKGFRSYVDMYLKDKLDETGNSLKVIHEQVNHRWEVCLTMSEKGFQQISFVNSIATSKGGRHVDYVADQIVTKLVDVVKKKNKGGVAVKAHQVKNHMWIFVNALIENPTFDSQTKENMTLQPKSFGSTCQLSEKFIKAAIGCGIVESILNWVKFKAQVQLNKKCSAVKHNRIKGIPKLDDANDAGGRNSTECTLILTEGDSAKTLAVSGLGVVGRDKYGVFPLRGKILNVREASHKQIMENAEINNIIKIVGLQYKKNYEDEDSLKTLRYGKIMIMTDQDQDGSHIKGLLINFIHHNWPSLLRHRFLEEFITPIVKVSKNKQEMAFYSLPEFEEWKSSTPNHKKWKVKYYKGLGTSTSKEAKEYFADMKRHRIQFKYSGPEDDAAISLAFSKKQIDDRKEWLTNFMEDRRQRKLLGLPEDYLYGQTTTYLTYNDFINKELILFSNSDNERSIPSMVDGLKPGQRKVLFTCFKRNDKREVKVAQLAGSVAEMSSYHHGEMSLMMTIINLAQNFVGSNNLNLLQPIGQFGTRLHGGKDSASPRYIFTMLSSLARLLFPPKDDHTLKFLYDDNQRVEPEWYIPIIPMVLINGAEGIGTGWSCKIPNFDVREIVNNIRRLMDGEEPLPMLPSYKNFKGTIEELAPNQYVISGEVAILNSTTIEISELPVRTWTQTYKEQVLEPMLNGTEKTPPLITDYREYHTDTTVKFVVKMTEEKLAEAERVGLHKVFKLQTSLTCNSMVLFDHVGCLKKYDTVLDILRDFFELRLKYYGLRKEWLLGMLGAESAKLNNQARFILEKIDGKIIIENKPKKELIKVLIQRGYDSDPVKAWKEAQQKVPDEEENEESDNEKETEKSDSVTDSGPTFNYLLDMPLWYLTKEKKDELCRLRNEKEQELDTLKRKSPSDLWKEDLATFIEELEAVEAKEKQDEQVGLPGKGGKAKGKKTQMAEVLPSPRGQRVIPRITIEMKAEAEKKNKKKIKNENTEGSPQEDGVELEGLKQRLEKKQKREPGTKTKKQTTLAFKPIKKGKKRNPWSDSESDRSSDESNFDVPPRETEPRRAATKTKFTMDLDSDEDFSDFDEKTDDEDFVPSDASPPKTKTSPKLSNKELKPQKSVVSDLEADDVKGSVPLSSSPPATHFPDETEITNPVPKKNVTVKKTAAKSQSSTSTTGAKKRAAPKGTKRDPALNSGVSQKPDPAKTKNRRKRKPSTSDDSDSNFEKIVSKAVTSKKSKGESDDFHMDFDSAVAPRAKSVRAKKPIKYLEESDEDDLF

The target in data set [2] is T1, DNA topoisomerase 2-alpha. The experiment in a line: Inhibition of recombinant human topoisomerase-2alpha expressed in Saccharomyces cerevisiae JEL1 harboring topoisomerase1 deletion mutant assessed as enzyme-mediated supercoiled pBR322 cleavable complex formation up to 10 uM in presence of CaCl2 by ethidium bromide staining based agarose gel electrophoresis. The method, boiled down: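 Cleavage reactions contain CaCl2, which raises baseline topo IIα DNA cleavage about 10- to 15-fold. Enzyme at 150 nM with negatively supercoiled DNA. Xanthones are tested up to 10 µM, with no-enzyme and enzyme-only controls.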
Target sequence in this assay (P11388 whole entry): as the sequence (P11388 whole entry, looked up, stated change not applied) above

Data set [3] concerns the target T1, DNA topoisomerase 2-alpha. The experiment in a line: Poison activity at recombinant human topoisomerase-2alpha expressed in Saccharomyces cerevisiae JEL1 harboring topoisomerase1 deletion mutant assessed as enzyme-mediated supercoiled pBR322 cleavable complex formation at 2.5 to 100 uM after 6 mins by ethidium bromide staining based agarose gel electrophoresis. The method, boiled down:
(§1)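 Double-strand DNA cleavage by topo IIα (150 nM) on negatively supercoiled DNA, tested at 2.5, 10, 50 and 100 µM (one compound only up to 10 µM). Linear form III is resolved from forms I and II on ethidium-stained gels. Cleavage is normalised to the no-drug control set to 1, with 100 µM etoposide as reference. SD of 2-3 independent experiments.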
Target sequence in this assay (P11388 whole entry): as the sequence (P11388 whole entry, looked up, stated change not applied) above

In data set [4] the target is T1, DNA topoisomerase 2-alpha. The experiment in a line: Inhibition of 3 nM recombinant human topoisomerase-2alpha catalytic activity expressed in Saccharomyces cerevisiae JEL1 harboring topoisomerase1 deletion mutant assessed as reduction in supercoiled pBR322 DNA relaxation at 10 uM after 4 mins by ethidium bromide staining based agarose gel electrophoresis. The method, boiled down: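 Relaxation of negatively supercoiled plasmid by 3 nM topoisomerase IIα was read from gel mobility (supercoiled form I vs nicked form II). Controls were DNA without enzyme and enzyme-treated DNA without compound. Gels are representative of 2-4 independent experiments.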
Target sequence in this assay (P11388 whole entry): as the sequence (P11388 whole entry, looked up, stated change not applied) above

The target in data set [5] is T1, DNA topoisomerase 2-alpha. The experiment in a line: Inhibition of recombinant human topoisomerase-2alpha catalytic activity expressed in Saccharomyces cerevisiae JEL1 harboring topoisomerase1 deletion mutant assessed as reduction in supercoiled pBR322 DNA relaxation at 10 uM in presence of spermidine by ethidium bromide staining based agarose gel electrophoresis. The method, boiled down: (§2)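 Negatively supercoiled plasmid relaxed by 3 nM topoisomerase IIα with polyamine (spermidine or spermine) added. Controls were DNA without enzyme and enzyme without inhibitor. Products resolved on gels with supercoiled (form I) and nicked (form II) markers, then quantified. Error bars are standard error of the mean for 2 independent experiments.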
Target sequence in this assay (P11388 whole entry): as the sequence (P11388 whole entry, looked up, stated change not applied) above

Data set [6] addresses T1, DNA topoisomerase 2-alpha. The experiment in a line: Inhibition of recombinant human topoisomerase-2alpha catalytic activity expressed in Saccharomyces cerevisiae JEL1 harboring topoisomerase1 deletion mutant assessed as reduction in supercoiled pBR322 DNA relaxation at 10 uM in presence of spermine by ethidium bromide staining based agarose gel electrophoresis. A digest of the protocol: as §2
Target sequence in this assay (P11388 whole entry): as the sequence (P11388 whole entry, looked up, stated change not applied) above

For data set [7], the target named is T1, DNA topoisomerase 2-alpha. The experiment in a line: Ratio of IC50 for recombinant human topoisomerase-2alpha expressed in Saccharomyces cerevisiae JEL1 harboring topoisomerase1 deletion mutant assessed as enzyme-mediated decatenation of kinetoplast DNA to IC50 for recombinant human topoisomerase-2alpha catalytic activity expressed in Saccharomyces cerevisiae JEL1 harboring topoisomerase1 deletion mutant assessed as reduction in supercoiled pBR322 DNA relaxation.
Target sequence in this assay (P11388 whole entry): as the sequence (P11388 whole entry, looked up, stated change not applied) above

The target of data set [8] is T1, DNA topoisomerase 2-alpha. The experiment in a line: Inhibition of 150 nM recombinant human topoisomerase-2alpha catalytic activity expressed in Saccharomyces cerevisiae JEL1 harboring topoisomerase1 deletion mutant assessed as reduction in supercoiled pBR322 DNA relaxation at 10 uM after 4 mins by ethidium bromide staining based agarose gel electrophoresis. A digest of the protocol:
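Control relaxation run at high enzyme (150 nM topo IIα) to match the cleavage assay. Negatively supercoiled DNA substrate, with no-enzyme and enzyme-only controls, read on gel.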

The target in data set [9] is T1, DNA topoisomerase 2-alpha. The experiment in a line: Inhibition of recombinant human topoisomerase-2alpha expressed in Saccharomyces cerevisiae JEL1 harboring topoisomerase1 deletion mutant assessed as reduction in etoposide induced enzyme-mediated DNA cleavage up to 100 uM by ethidium bromide staining based agarose gel electrophoresis. A digest of the protocol:
(§3)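 Competition assay: 5-100 µM xanthone (one compound only up to 10 µM, for solubility) is added with 100 µM etoposide. Enzyme double-strand break levels are expressed relative to etoposide alone, set to 100%. Mean ± SD of 2-3 independent experiments.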

The target in data set [10] is T1, DNA topoisomerase 2-alpha. The experiment in a line: Inhibition of 150 nM recombinant human topoisomerase-2alpha catalytic activity expressed in Saccharomyces cerevisiae JEL1 harboring topoisomerase1 deletion mutant assessed as reduction in enzyme-mediated relaxed pBR322 DNA strand passage after 2 mins in presence of APP(NH)P by ethidium bromide staining based agarose gel electrophoresis. A digest of the protocol: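 Topo IIα at 150 nM with relaxed DNA as substrate, ATP replaced by the non-hydrolysable analogue APP(NH)P, so only events up to strand passage are scored. Catenated DNA is read at the gel origin against relaxed DNA bands, with no-enzyme and enzyme-only controls. Gels represent at least 3 independent experiments.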
Target sequence in this assay (P11388 whole entry, looked up, stated change not applied): as above

The target of data set [11] is T1, DNA topoisomerase 2-alpha. The experiment in a line: Inhibition of recombinant human topoisomerase-2alpha expressed in Saccharomyces cerevisiae JEL1 harboring topoisomerase1 deletion mutant assessed as reduction in enzyme-mediated [gamma32P]ATP hydrolysis up to 50 uM after 8 mins.
Data set [12] has as its target T1, DNA topoisomerase 2-alpha. The experiment in a line: Inhibition of recombinant human topoisomerase-2alpha expressed in Saccharomyces cerevisiae JEL1 harboring topoisomerase1 deletion mutant assessed as reduction in enzyme-mediated [gamma32P]ATP hydrolysis using relaxed pBR322 DNA as substrate after 8 mins.
Target sequence in this assay (P11388 whole entry, looked up, stated change not applied): as above
Data set [13] can be described thus: Solubility of the compound in Tris-HCl at pH 7.9 at 50 to 100 uM. The class given is physicochemical. Particulars: buffer, pH 7.9, 100 µM.
The target of data set [14] is T1, DNA topoisomerase 2-alpha. The experiment in a line: Inhibition of recombinant human topoisomerase-2alpha expressed in Saccharomyces cerevisiae JEL1 harboring topoisomerase1 deletion mutant assessed as reduction in etoposide induced enzyme-mediated DNA cleavage up to 10 uM by ethidium bromide staining based agarose gel electrophoresis. The method, boiled down:
as §3

The target of data set [15] is T1, DNA topoisomerase 2-alpha. The experiment in a line: Poison activity at recombinant human topoisomerase-2alpha expressed in Saccharomyces cerevisiae JEL1 harboring topoisomerase1 deletion mutant assessed as enzyme-mediated supercoiled pBR322 cleavable complex formation up to 10 uM after 6 mins by ethidium bromide staining based agarose gel electrophoresis. The method, boiled down: as §1

In the case of `NCCCNCCCCNCCCN` [SPERMINE], the IC50 (commonly the concentration at which inhibition is half-maximal) in data set [1] was above 1000 µM.
With `O=c1c2ccccc2oc2cc(O)cc(O)c12`, the half-inhibitory concentration (IC50) in data set [1] is at least 100 µM. Further, the inhibition entry in [2], in [4], in [5], in [6] and in data set [8] was “inactive” in each case. Moreover, the outcome in [3] was inactive. In [7], the Ratio IC50 was in the range of 2 to 3.
As to `NCCCNCC(O)COc1cc(O)c2c(=O)c3ccccc3oc2c1` (stereo not given), in [1], the IC50 is 1 µM. Besides, the inhibition entry in [2] is “inactive”. In data set [3], the result was inactive. Also, the inhibition result in data set [9] and in data set [8] was “Active” throughout. For the same compound, in [7], the Ratio IC50 was 2 to 3.
On to `NCCCCNCCCNCC(O)COc1cc(O)c2c(=O)c3ccccc3oc2c1` (stereo not given), for which the IC50 was below 10 µM in data set [10] and 10 µM in [12]. In addition, the inhibition result in [11] and in [2] was “inactive” each time. Besides, in data set [3], the result was inactive. Moreover, the inhibition result in data set [9] and in data set [8] was “Active” each time. In addition, in data set [7], the Ratio IC50 was 2 to 3.
In the case of `NCCCCNCCCN` [SPERMIDINE], the IC50 in data set [1] was above 1000 µM.
As to `Cl.Cl.Cl.Cl.NCCCNCCCCNCCCNCC(O)COc1cc(O)c2c(=O)c3ccccc3oc2c1` (stereo not given), the solubility entry in [13] is “Insoluble”. Moreover, in [10], the IC50 was below 10 µM. The inhibition result in [2] is “inactive”. Also, the inhibition entry in data set [14] and in [8] was “Active” each time. The outcome in [15] was inactive. Moreover, the Ratio IC50 in data set [7] lay in the range of 2 to 3.
With `NCCCCNCC(O)COc1cc(O)c2c(=O)c3ccccc3oc2c1` (stereo not given), the IC50 in data set [1] lay in the range of 2.5 to 5 µM. Besides, in data set [3], the result was inactive.
The matching figures for `CCCCNCC(O)COc1cc(O)c2c(=O)c3ccccc3oc2c1` (stereo not given): 100 µM and “inactive”.
